Assay results reported in ChEMBL document CHEMBL2034936, “Discovery and extensive in vitro evaluations of NK-HDAC-1: a chiral histone deacetylase inhibitor as a promising lead” (J Med Chem, 2012).
Calls of active or inactive are those of the source. The rule behind the calls is not given here.

Tests used:
NCI-H23 = assay: cells; type: functional; details: Homo sapiens, NCI-H23, 72 h
OVCAR-5 = assay: Growth inhibition of human OVCAR5 cells after 72 hrs by MTS assay; type: functional; details: OVCAR-5, 72 h
UACC-257 = assay: cells; type: functional; details: Homo sapiens, UACC-257, 72 h
PC-3 [1] = assay: cells; type: functional; details: Homo sapiens, PC-3, 72 h
UACC-62 = assay: Growth inhibition of human UACC62 cells after 72 hrs by MTS assay; type: functional; details: UACC-62, 72 h
SK-MEL-2 = assay: cells; type: functional; details: Homo sapiens, SK-MEL-2, 72 h
HT-29 = assay: Growth inhibition of human HT-29 cells after 72 hrs by MTS assay; type: functional; details: HT-29, 72 h
SNB-75 = assay: Growth inhibition of human SNB75 cells after 72 hrs by MTS assay; type: functional; details: SNB-75, 72 h
SF-539 = assay: cells; type: functional; details: Homo sapiens, SF-539, 72 h
RXF 393 = assay: cells; type: functional; details: Homo sapiens, RXF 393, 72 h
U-251 = assay: cells; type: functional; details: Homo sapiens, U-251, 72 h
HOP-92 = assay: cells; type: functional; details: Homo sapiens, HOP-92, 72 h
HCT-15 = assay: cells; type: functional; details: Homo sapiens, HCT-15, 72 h
Histone deacetylase = assay: Inhibition of HDAC in human HeLa cell nuclear extracts using Ac-Arg-Gly-Lys(Ac)-AMC substrate by fluorimetry; type: protein assay
NCI-H522 = assay: cells; type: functional; details: Homo sapiens, NCI-H522, 72 h
OVCAR-8 = assay: cells; type: functional; details: Homo sapiens, OVCAR-8, 72 h
MOLT-4 = assay: Growth inhibition of human MOLT4 cells after 72 hrs by MTS assay; type: functional; details: MOLT-4, 72 h
SR = assay: Growth inhibition of human SR cells after 72 hrs by MTS assay; type: functional
LOX IMVI = assay: cells; type: functional; details: Homo sapiens, 72 h
cells [2] = type: functional; details: Homo sapiens, NCI/ADR-RES, 72 h
SK-OV-3 = assay: cells; type: functional; details: Homo sapiens, SK-OV-3, 72 h
A498 = assay: cells; type: functional; details: Homo sapiens, A498, 72 h
UO-31 = assay: cells; type: functional; details: Homo sapiens, UO-31, 72 h
SN12C = assay: cells; type: functional; details: Homo sapiens, 72 h
OVCAR-4 = assay: cells; type: functional; details: Homo sapiens, OVCAR-4, 72 h
MCF7 = assay: cells; type: functional; details: Homo sapiens, MCF7, 48 h
SF-295 = assay: cells; type: functional; details: Homo sapiens, SF-295, 72 h
T47D = assay: cells; type: functional; details: Homo sapiens, 72 h
K562 [3] = assay: cells; type: functional; details: Homo sapiens, K562, 72 h
SK-MEL-28 = assay: cells; type: functional; details: Homo sapiens, SK-MEL-28, 72 h
BT-549 = assay: cells; type: functional; details: Homo sapiens, BT-549, 72 h
NCI-H226 = assay: cells; type: functional; details: Homo sapiens, NCI-H226, 72 h
Malme-3M = assay: cells; type: functional; details: Homo sapiens, 72 h
HL-60(TB) = assay: cells; type: functional; details: Homo sapiens, HL-60, 72 h
COLO 205 [4] = assay: Growth inhibition of human COLO205 cells after 72 hrs by MTS assay; type: functional; details: COLO 205, 72 h
NCI-H322M = assay: Growth inhibition of human NCI-H322M cells after 72 hrs by MTS assay; type: functional
786-0 = assay: cells; type: functional; details: Homo sapiens, 786-0, 72 h
OVCAR-3 [5] = assay: cells; type: functional; details: Homo sapiens, OVCAR-3, 72 h
NCI-H460 = assay: Growth inhibition of human NCI-H460 cells after 72 hrs by MTS assay; type: functional; details: NCI-H460, 72 h
SNB-19 = assay: cells; type: functional; details: Homo sapiens, SNB-19, 72 h
SF-268 = assay: cells; type: functional; details: Homo sapiens, SF-268, 72 h
HCT-116 = assay: Growth inhibition of human HCT116 cells after 72 hrs by MTS assay; type: functional; details: HCT-116, 72 h
M14 = assay: cells; type: functional; details: Homo sapiens, M14, 72 h
SW-620 [6] = assay: cells; type: functional; details: Homo sapiens, SW-620, 72 h
MDA-MB-435 = assay: cells; type: functional; details: Homo sapiens, MDA-MB-435, 72 h
KM12 = assay: cells; type: functional; details: Homo sapiens, KM12, 72 h
CCRF-CEM = assay: Growth inhibition of human CCRF-CEM cells after 72 hrs by MTS assay; type: functional
EKVX = assay: cells; type: functional; details: Homo sapiens, 72 h
cells [7] = type: functional; details: Homo sapiens, Hs-578T, 72 h
TK-10 = assay: cells; type: functional; details: Homo sapiens, TK-10, 72 h
DU-145 = assay: cells; type: functional; details: Homo sapiens, DU-145, 72 h
A549 [8] = assay: cells; type: functional; details: Homo sapiens, A549, 72 h
ACHN = assay: cells; type: functional; details: Homo sapiens, 72 h
MDA-MB-231 [9] = assay: cells; type: functional; details: Homo sapiens, MDA-MB-231, 72 h
IGROV-1 = assay: cells; type: functional; details: Homo sapiens, IGROV-1, 72 h
SK-MEL-5 = assay: cells; type: functional; details: Homo sapiens, SK-MEL-5, 72 h
MDA-MB-468 = assay: cells; type: functional; details: Homo sapiens, MDA-MB-468, 72 h
SW-620 [10] = assay: cells; type: functional; details: Homo sapiens, SW-620, 72 h; remark: listed apart in the source
PC-3 [11] = assay: cells; type: functional; details: Homo sapiens, PC-3, 72 h; remark: listed apart in the source
MDA-MB-231 [12] = assay: cells; type: functional; details: Homo sapiens, MDA-MB-231, 72 h; remark: listed apart in the source
K562 [13] = assay: cells; type: functional; details: Homo sapiens, K562, 72 h; remark: listed apart in the source
OVCAR-3 [14] = assay: cells; type: functional; details: Homo sapiens, OVCAR-3, 72 h; remark: listed apart in the source
[15] = target: Histone deacetylase (Homo sapiens) (UniProt Q13547+O15379+Q9UBN7+Q92769+Q9UQL6+Q8WUI4+Q9BY41+Q96DB2+P56524+Q9UKV0+Q969S8); assay: Inhibition of HDAC in human MDA-MB-231 cells assessed as stimulation of histone H3 acetylation at 5 uM incubated for 24 hrs by Western blot; type: cell-based
Outline: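 MDA-MB-231 cells in 35-mm dishes, dosed 24 h at graded concentrations, then trypsinized and PBS-washed. Lysed in RIPA (50 mM Tris-HCl pH 7.5, protease and phosphatase inhibitors) for 30 min at 4 °C, then cleared at 12,000g. Lysate, 60 μg protein by BCA, run on SDS-PAGE and PVDF. Blotted with anti-acetyl-histone H3 and HRP anti-rabbit, read by ECL.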

A549 [16] = assay: cells; type: functional; details: Homo sapiens, A549, 72 h; remark: listed apart in the source
COLO 205 [17] = assay: cells; type: functional; details: Homo sapiens, COLO 205, 72 h
HepG2 = assay: cells; type: functional; details: Homo sapiens, HepG2, 72 h
[18] = Lipophilicity, log D of the compound in pH 7.4 PBS buffer; type: physicochemical
[19] = Solubility in neutral water; type: physicochemical
[20] = Apparent permeability from basolateral to apical side in human Caco2 cells at 10 uM; type: ADME, cell-based; details: Caco-2
Outline: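 Caco-2 monolayers, test compound at 10 μM. Apparent permeability measured in both directions, apical to basolateral and basolateral to apical. Efflux ratio = P_app B to A / P_app A to B. Run by a contract lab following published methods. Mean of three independent triplicate experiments.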

Cytochrome P450 3A4 = Cytochrome P450 3A4 (Homo sapiens, UniProt P08684); assay: Inhibition of human CYP3A4; type: ADME
[21] = Half life in mouse plasma; type: ADME, cell-free
[22] = Half life in mouse liver microsomes; type: ADME, Microsome

Sequence of Cytochrome P450 3A4 (P08684 whole entry): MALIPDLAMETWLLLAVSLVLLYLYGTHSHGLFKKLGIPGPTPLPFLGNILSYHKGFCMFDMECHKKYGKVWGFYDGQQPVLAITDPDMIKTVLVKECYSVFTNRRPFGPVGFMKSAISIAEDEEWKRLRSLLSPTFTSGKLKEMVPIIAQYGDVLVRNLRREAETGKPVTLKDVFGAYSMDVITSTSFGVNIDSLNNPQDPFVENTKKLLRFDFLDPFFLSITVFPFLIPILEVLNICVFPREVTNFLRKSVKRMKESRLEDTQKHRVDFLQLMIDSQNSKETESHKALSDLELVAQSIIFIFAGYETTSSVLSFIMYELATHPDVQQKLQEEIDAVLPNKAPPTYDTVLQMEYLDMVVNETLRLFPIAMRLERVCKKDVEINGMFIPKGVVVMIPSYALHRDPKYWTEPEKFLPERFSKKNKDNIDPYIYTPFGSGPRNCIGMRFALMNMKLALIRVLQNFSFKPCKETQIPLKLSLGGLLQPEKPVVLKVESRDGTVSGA

With `CC(C)[C@H](c1nc2ccccc2o1)n1cc(/C=C/C(=O)NO)nn1` the GI50 (NCI-H23) was 350 nM, the GI50 (OVCAR-5) was 400 nM and the GI50 (UACC-257) was 230 nM. For the same compound, the GI50 (PC-3 [1]) was 280 nM, the GI50 (UACC-62) was 400 nM and the GI50 (SK-MEL-2) was 350 nM. The GI50 (HT-29) was 220 nM, the GI50 (SNB-75) was 410 nM and the GI50 (SF-539) was 750 nM. It also gave a GI50 (RXF 393) of 350 nM, a GI50 (U-251) of 340 nM and a GI50 (HOP-92) of 70 nM. It also gave a GI50 (HCT-15) of 960 nM, an IC50 (Histone deacetylase) of 31 nM and a GI50 (NCI-H522) of 130 nM. The GI50 (OVCAR-8) was 240 nM, the GI50 (MOLT-4) was 300 nM and the GI50 (SR) was 350 nM. The GI50 (LOX IMVI) was 160 nM, the GI50 (cells [2]) was 95 nM and the GI50 (SK-OV-3) was 260 nM. The GI50 (A498) was 260 nM, the GI50 (UO-31) was 230 nM and the GI50 (SN12C) was 790 nM. The GI50 (OVCAR-4) was 2800 nM, the GI50 (MCF7) was 450 nM and the GI50 (SF-295) was 310 nM. For the same compound, the GI50 (T47D) was 500 nM, the GI50 (K562 [3]) was 280 nM and the GI50 (SK-MEL-28) was 520 nM. For the same compound, the GI50 (BT-549) was 280 nM, the GI50 (NCI-H226) was 1300 nM and the GI50 (Malme-3M) was 63 nM. The GI50 (HL-60(TB)) was 280 nM, the GI50 (COLO 205 [4]) was 250 nM and the GI50 (NCI-H322M) was 250 nM. The GI50 (786-0) was 340 nM, the GI50 (OVCAR-3 [5]) was 470 nM and the GI50 (NCI-H460) was 390 nM. For the same compound, the GI50 (SNB-19) was 850 nM, the GI50 (SF-268) was 630 nM and the GI50 (HCT-116) was 180 nM. The GI50 (M14) was 410 nM, the GI50 (SW-620 [6]) was 290 nM and the GI50 (MDA-MB-435) was 240 nM. The GI50 (KM12) was 410 nM, the GI50 (CCRF-CEM) was 350 nM and the GI50 (EKVX) was 680 nM. For the same compound, the GI50 (cells [7]) was 1300 nM, the GI50 (TK-10) was 160 nM and the GI50 (DU-145) was 350 nM. It also gave a GI50 (A549 [8]) of 300 nM, a GI50 (ACHN) of 470 nM and a GI50 (MDA-MB-231 [9]) of 910 nM. For the same compound, the GI50 (IGROV-1) was 190 nM, the GI50 (SK-MEL-5) was 250 nM and the GI50 (MDA-MB-468) was 250 nM.
Work on `O=C(/C=C/c1cn(Cc2nc3ccccc3o2)nn1)NO` yielded a GI50 (SW-620 [10]) of 1200 nM, a GI50 (PC-3 [11]) of 1600 nM and an IC50 (Histone deacetylase) of 105 nM. It also gave a GI50 (MDA-MB-231 [12]) of 1400 nM, a GI50 (K562 [13]) of 720 nM and a GI50 (OVCAR-3 [14]) of 1900 nM. For the same compound, the “histone H3 acetylation activity (active/not active)” value [15] was “Active”, the GI50 (A549 [16]) was 4700 nM and the GI50 (COLO 205 [17]) was 1100 nM. The GI50 (HepG2) was 6100 nM.
In the case of `CC(c1nc2ccccc2o1)n1cc(/C=C/C(=O)NO)nn1` (racemic), the IC50 (Histone deacetylase) is reported as 86 nM, the GI50 (MDA-MB-231 [12]) is reported as 1200 nM and the GI50 (A549 [16]) is reported as 2400 nM. It also gave a GI50 (HepG2) of 2900 nM.
Work on `CC(C)CC(c1nc2ccccc2o1)n1cc(/C=C/C(=O)NO)nn1` (racemic) yielded an IC50 (Histone deacetylase) of 19 nM, a GI50 (MDA-MB-231 [12]) of 280 nM and a GI50 (A549 [16]) of 660 nM. For the same compound, the GI50 (HepG2) was 2200 nM.
For `CC(C)C(c1nc2ccccc2o1)n1cc(/C=C/C(=O)NO)nn1` (racemic), the IC50 (Histone deacetylase) was 23 nM, the GI50 (MDA-MB-231 [12]) was 170 nM and the “histone H3 acetylation activity (active/not active)” value [15] was “Active”. For the same compound, the GI50 (A549 [16]) was 400 nM and the GI50 (HepG2) was 1000 nM.
With `O=C(/C=C/c1cn(Cc2nc3ccccc3[nH]2)nn1)NO` the IC50 (Histone deacetylase) was 178 nM, the GI50 (A549 [16]) was over 20000 nM and the GI50 (HepG2) was over 20000 nM.
With `O=C(CCCCCCC(=O)Nc1ccccc1)NO` [VORINOSTAT] the GI50 (OVCAR-5) was 790 nM, the logD [18] was 1 and the GI50 (UACC-62) was 400 nM. It also gave a GI50 (HT-29) of 790 nM, a GI50 (SNB-75) of 790 nM and a solubility [19] of over 170 µg/mL. It also gave a Papp B→A at 10 µM [20] of 1.7 ×10⁻⁶ cm/s, an INH (Cytochrome P450 3A4) of 24.8 µM and a GI50 (MOLT-4) of 400 nM. It also gave a half-life [21] of 3.3 h, a GI50 (COLO 205 [4]) of 790 nM and a GI50 (NCI-H322M) of 790 nM. The GI50 (NCI-H460) was 790 nM, the GI50 (HCT-116) was 400 nM and the half-life [22] was 1.37 h. For the same compound, the GI50 (CCRF-CEM) was 800 nM.
